Data as given in ChEMBL document CHEMBL1124458, “Electrophilic derivatives of purines as irreversible inhibitors of A1 adenosine receptors” (J Med Chem, 1989).
Each block holds one molecule with its values, some of them ahead of it.

Experiments:
[1] = molecular target: T1, Adenosine receptor A1 (Rattus norvegicus) (UniProt P25099); conditions: 50 nM
T1 sequence (whole entry): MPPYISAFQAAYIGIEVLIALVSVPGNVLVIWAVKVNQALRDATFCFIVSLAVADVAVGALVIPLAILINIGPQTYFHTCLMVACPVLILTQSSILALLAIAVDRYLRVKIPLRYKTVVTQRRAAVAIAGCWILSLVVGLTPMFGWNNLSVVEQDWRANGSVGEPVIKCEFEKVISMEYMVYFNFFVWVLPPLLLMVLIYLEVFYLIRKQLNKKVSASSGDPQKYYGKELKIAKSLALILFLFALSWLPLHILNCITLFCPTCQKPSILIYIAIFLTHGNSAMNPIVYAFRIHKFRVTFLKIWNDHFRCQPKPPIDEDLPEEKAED

[2] = molecular target: Adenosine A2 receptor (Rattus norvegicus, UniProt P29276+P30543); test: Inhibition of [3H]N-ethyladenosine-5'-uronamide binding to Adenosine A2 receptor of rat striatal membrane
[3] = molecular target: T2, Adenosine receptors; A1 & A2 (Rattus norvegicus) (UniProt P29276+P25099+P30543); test: Relative affinities for Adenosine A2 and Adenosine A1 receptors; type: protein assay
[4] = molecular target: T1, Adenosine receptor A1 (Rattus norvegicus); test: Percentage inhibition of [125I]APNEA binding to adenosine A1 receptor from rat brain after 45 min incubation at 500 nM
Method in brief: (§1)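 Adenosine deaminase-treated rat cerebral cortex membranes were exposed to the ligand for 45 min at 37 °C. They were washed three times, held in buffer with 10⁻⁴ M IBMX for 18 h at 25 °C, washed and re-treated with deaminase. Residual sites were measured by 125I-APNEA saturation (0.1–2.5 nM) against untreated membranes carried through the same procedure.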

[5] = molecular target: T1, Adenosine receptor A1 (Rattus norvegicus); conditions: 5 nM
[6] = molecular target: T1, Adenosine receptor A1 (Rattus norvegicus); conditions: 5 nM; remark: listed apart in the source
[7] = molecular target: T3, Adenosine receptor A1 (Rattus norvegicus, UniProt P25099); test: Affinity for adenosine A1 receptor using [3H]N6-(phenylisopropyl)adenosine (R)-[3H]-PIA as a radioligand in rat brain.; type: tissue-based
T3 sequence (P25099 whole entry): T1 sequence (whole entry)

[8] = molecular target: T1, Adenosine receptor A1 (Rattus norvegicus); test: Inhibition of [125I]-APNEA binding to adenosine A1 receptor of rat brain at 50 nM
Method in brief: as §1

[9] = molecular target: T4, Adenosine receptor A1 (Bos taurus, UniProt P28190); test: Affinity for Adenosine A1 receptor using [125I]APNEA in calf brain.
T4 sequence (P28190 whole entry): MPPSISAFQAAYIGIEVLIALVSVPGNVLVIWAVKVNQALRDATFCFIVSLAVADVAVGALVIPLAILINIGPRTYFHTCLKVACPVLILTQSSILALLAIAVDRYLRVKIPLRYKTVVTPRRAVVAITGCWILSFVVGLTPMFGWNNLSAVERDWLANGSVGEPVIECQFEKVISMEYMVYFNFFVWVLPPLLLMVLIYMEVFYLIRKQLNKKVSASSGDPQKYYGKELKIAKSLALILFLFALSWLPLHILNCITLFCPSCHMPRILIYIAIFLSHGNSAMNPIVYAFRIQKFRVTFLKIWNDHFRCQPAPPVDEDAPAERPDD
Method in brief: (§2)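 Bovine cerebral cortex membranes were pretreated with adenosine deaminase (0.5 unit/mL, 20 min, 37 °C). Membranes (40 µg) were incubated with 125I-APNEA and competitor for 1 h at 37 °C. Separation was by dilution in cold Tris-HCl/MgCl2/EDTA buffer, pH 8.26, with 0.02% Chaps, then glass-filter filtration and gamma counting. Nonspecific binding was defined with 10⁻⁵ M (R)-PIA.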

[10] = molecular target: T4, Adenosine receptor A1; test: Affinity for Adenosine A1 receptor using [N6-[(3-[125I]-iodo-4-aminophenyl)ethyl]adenosine in calf brain; type: tissue-based
Method in brief: as §2

[11] = molecular target: T3, Adenosine receptor A1; test: Affinity for adenosine A1 receptor using [3H]-N6 -(phenylisopropyl)-adenosine (R)-[3H]-PIA in rat brain.; type: tissue-based
Method in brief: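 Rat cerebral cortex membranes were incubated with 1 nM (R)-[3H]PIA and a range of competitor concentrations. Each point was run in triplicate, in at least three separate experiments.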

[12] = molecular target: T2, Adenosine receptors; A1 & A2 (Rattus norvegicus); test: Selectivity ratio between Ki for adenosine A2 and A1 receptors; type: protein assay
[13] = molecular target: T1, Adenosine receptor A1 (Rattus norvegicus); test: Percentage inhibition of [125I]-APNEA binding to adenosine A1 receptor from rat brain after 45 min incubation at 50 nM
Method in brief: as §1

SMILES: CCCn1c(=O)c2nc(-c3ccc(OCC(=O)NCCNC(=O)Cc4ccc(N/C(S)=N/c5ccc(N=C=S)cc5)cc4)cc3)[nH]c2n(CCC)c1=O
inhibition [1]: 20%
Ki [2]: 655 nM
Ratio [3]: 26.2

inhibition [4]: 0%
SMILES: CCCn1c(=O)c2nc(-c3ccc(OCC(=O)NCCNC(=O)CCC(=O)ON4C(=O)CCC4=O)cc3)[nH]c2n(CCC)c1=O

SMILES: CCCn1c(=O)c2nc(-c3ccc(OCC(=O)NCCN=C(S)Nc4cccc(N=C=S)c4)cc3)[nH]c2n(CCC)c1=O
inhibition [4]: 94%
Ki [2]: 343 nM
Ratio [3]: 144
inhibition [5]: 49%
inhibition [6]: 67%

Ki [7]: 3.72 nM
SMILES: Cc1ccc(NC(=S)NCCNC(=O)Cc2ccc(NC(=O)Cc3ccc(Nc4ncnc5c4ncn5C4O[C@H](CO)[C@@H](O)[C@H]4O)cc3)cc2)cc1 (some centres not stated)

inhibition [8]: 32%
Ki [2]: 207 nM
SMILES: CCCn1c(=O)c2nc(-c3ccc(OCC(=O)NCCNC(=O)CCCCCCC(=O)ON4C(=O)CCC4=O)cc3)[nH]c2n(CCC)c1=O

SMILES: O=C(Cc1ccc(NC(=O)Cc2ccc(Nc3ncnc4c3ncn4C3O[C@H](CO)[C@@H](O)[C@H]3O)cc2)cc1)NCCNC(=S)Nc1ccc(N=C=S)cc1 (some centres not stated)
Ki [7]: 0.469 nM

Ki [7]: 8.71 nM
SMILES: O=C(Cc1ccc(NC(=O)Cc2ccc(Nc3ncnc4c3ncn4C3O[C@H](CO)[C@@H](O)[C@H]3O)cc2)cc1)NCC/N=C(\S)Nc1ccc(F)cc1 (some centres not stated)

Ki [7]: 15.9 nM
SMILES: CCCn1c(=O)c2nc(-c3ccc(OCC(=O)NCCN=C(S)Nc4ccc([N+](=O)[O-])cc4)cc3)[nH]c2n(CCC)c1=O

inhibition [4]: 0%
Ki [9]: 6.2 nM
SMILES: CCCn1c(=O)c2nc(-c3ccc(OCC(=O)NCCNC(=O)CCCCC(C)=O)cc3)[nH]c2n(CCC)c1=O

SMILES: O=C(Cc1ccc(NC(=O)Cc2ccc(Nc3ncnc4c3ncn4C3O[C@H](CO)[C@@H](O)[C@H]3O)cc2)cc1)NCCN=C=S (some centres not stated)
Ki [7]: 4.5 nM
Ki [9]: 4.2 nM

Ki [10]: 23 nM
SMILES: CCCn1c(=O)c2[nH]c(-c3ccc(OCC(=O)NCCNC(=O)CCCCCCC(=O)ON4C(=O)CCC4=O)cc3)nc2n(CCC)c1=O

Ki [10]: 0.3 nM
SMILES: CCCn1c(=O)c2[nH]c(-c3ccc(OCC(=O)NCCN)cc3)nc2n(CCC)c1=O [XANTHINE AMINE CONGENER]

SMILES: O=C(Cc1ccc(NC(=O)Cc2ccc(Nc3ncnc4c3ncn4C3O[C@H](CO)[C@@H](O)[C@H]3O)cc2)cc1)NCCNC(=S)Nc1cccc(N=C=S)c1 (some centres not stated)
Ki [7]: 0.867 nM

Ki [7]: 33.2 nM
SMILES: CCCn1c(=O)c2nc(-c3ccc(OCC(=O)NCCN=C(S)Nc4ccc(OC)cc4)cc3)[nH]c2n(CCC)c1=O

Ki [11]: 8.52 nM
SMILES: COc1ccc(NC(=S)NCCNC(=O)Cc2ccc(NC(=O)Cc3ccc(Nc4ncnc5c4ncn5C4O[C@H](CO)[C@@H](O)[C@H]4O)cc3)cc2)cc1 (some centres not stated)

inhibition [8]: 15%
SMILES: CCCn1c(=O)c2nc(-c3ccc(OCC(=O)NCCNC(=O)c4ccc(CBr)cc4)cc3)[nH]c2n(CCC)c1=O

Ki [7]: 367 nM
Ki [2]: 1450 nM
Ratio [12]: 3.95
SMILES: CCCn1c(=O)c2nc(-c3ccc(OCC(=O)NCCN=C(S)Nc4ccc(S(=O)(=O)[O-])cc4)cc3)[nH]c2n(CCC)c1=O.[Na+]

inhibition [8]: 10%
SMILES: CCCn1c(=O)c2nc(-c3ccc(OCC(=O)ON4C(=O)CCC4=O)cc3)[nH]c2n(CCC)c1=O

inhibition [13]: 23%
Ki [2]: 105 nM
Ratio [3]: 42
SMILES: CCCn1c(=O)c2nc(-c3ccc(OCC(=O)NCCNS(=O)(=O)c4cccc(S(=O)(=O)Cl)c4)cc3)[nH]c2n(CCC)c1=O
